Bioassay records as filed in PubChem BioAssay.
Only some compounds are listed: those with a hit (about 2.3% of all), similar ones and a draw of the others.
CHT inh: human CHT choline transport inhibition; Q9GZV3; CHT-expressing cells, membrane potential dye, choline response; active compounds read low; B-score at 10 µM; 310,000 compounds, 0.86% hits;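 active = B-score over 3 SD under the library average, and starting fluorescence ratio not unusually high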;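 also: choline stimulus applied at its EC90 after an EC20 pre-addition; B-score computed on integrated fluorescence ratio after choline addition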
Target sequence (Q9GZV3 whole entry, looked up): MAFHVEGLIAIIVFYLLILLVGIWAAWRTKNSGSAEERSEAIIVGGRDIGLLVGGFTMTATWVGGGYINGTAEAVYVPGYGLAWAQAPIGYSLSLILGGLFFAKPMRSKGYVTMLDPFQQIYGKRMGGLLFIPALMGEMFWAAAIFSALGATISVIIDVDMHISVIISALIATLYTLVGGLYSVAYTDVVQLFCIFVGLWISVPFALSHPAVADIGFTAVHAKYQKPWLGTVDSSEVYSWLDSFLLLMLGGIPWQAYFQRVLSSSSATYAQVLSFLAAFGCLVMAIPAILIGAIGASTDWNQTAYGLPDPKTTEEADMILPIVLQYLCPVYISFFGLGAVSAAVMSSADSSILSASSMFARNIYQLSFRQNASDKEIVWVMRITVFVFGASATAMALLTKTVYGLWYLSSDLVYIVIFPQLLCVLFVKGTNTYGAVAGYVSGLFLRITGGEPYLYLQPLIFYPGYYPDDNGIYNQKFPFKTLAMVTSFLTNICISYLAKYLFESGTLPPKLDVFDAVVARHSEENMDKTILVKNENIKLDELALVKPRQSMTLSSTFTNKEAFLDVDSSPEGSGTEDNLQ
CHT PAM: allosterically activates the human high affinity choline transporter; Q9GZV3; CHT-expressing cells, membrane potential dye, choline EC20; active compounds read high; LV-AA mutant CHT in HEK293 cells; B-score at 10 µM; 310,000 compounds, 0.49% hits;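 active = initial fluorescence not abnormally high and integrated response B-score, plate-corrected, over 3 SD above library mean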
GPR7 antagonist: human neuropeptides B/W receptor 1 antagonism; P48145; GPR7-expressing cells, fluorescence antagonist assay; inhibition, % at 4.4 µM; 290,000 compounds, 1.1% hits; AID 1861; in the data active = inhibition above about 16%, passing the limit was not always enough;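 also: cells stimulated with the agonist NPW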
DSG3 Ab inh: inhibitors of pemphigus antibody binding to human desmoglein-3 | P32926 | DSG3-coupled beads, scFv-anti-DSG3-GFP binding, flow cytometry; active compounds read low | binding (percent of control), % at 10 µM | 310,000 compounds, 0.48% hits | AID 588358;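 active = binding more than 3 SD below its plate's average and above zero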;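 also: hits lower antibody fragment binding to DSG3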
T cell modulator: T cell immune modulation candidate; 2C CD8+ T cell-vesicle binding, flow cytometry; active compounds read low; response (vesicle binding), % at 7 µM; 330,000 compounds, 0.068% hits; AID 2052;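 active = response, share of CD8 T cells binding vesicles, and their 90th percentile fluorescence all below set limits, cut at about 80% in these data, passing the limit was not always enough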;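 also: values below 100% mean blocked vesicle binding to the CD8+ T cells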
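Material: 2C TCR transgenic mouse naive CD8+ T cells, MACS-purified. Also added: QL9-charged Drosophila Ld/ICAM-1/B7-1 vesicles. Timing: binding 1.5 h at 37 °C. Measured by: high-throughput flow cytometry with anti-B7-1 and anti-CD8 staining. Read-out: percent CD8+ FL2 mean versus row control. Controls: Unloaded micro-vesicles (low), QL9 vesicles with 0.7% DMSO (high).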
pCIP destab: compounds decreasing mouse p/CIP protein stability; Q05BA5; F442A p/CIP-EGFP cells, EGFP fluorescence, 16 h; decrease of EGFP signal, % at 10 µM; 290,000 compounds, 0.01% hits; AID 1984;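 active = EGFP signal decrease of at least 30% at 10 µM or well 3 SD below plate mean, unless failing retest; inactive = the rest, including hits failing retest or dose response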
CHT activ conf: human CHT activation, confirmatory screen | activation, % at 10 µM | shares compounds with CHT PAM | 2,500 compounds, 91% hits | CHT-expressing cells, membrane potential dye fluorescence (FDSS); % of choline EC20–EC90 response window; HEK293 expressing CHT LV-AA mutant; choline added at its EC20 | AID 504833;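 active = primary screen active, with duplicate mean activation above negative control mean plus 3 SD, cut at about 11% in these data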
HEK293 MP dye: counter-screen for CHT activators: effect in parental HEK293 cells; 2,500 compounds, 62% hits; membrane potential dye fluorescence (FDSS); measured after EC20 choline addition; shares compounds with CHT PAM; AID 623908; ratio readout change at 10 µM, hits read low;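 active = duplicate-averaged ratio beyond 3 SD from buffer wells, up or down, though filed actives are nearly all decreases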
Of the large screens only hits and unclear results are named; the others gave an inactive call (follow-up assays come after a bar, where shown).

COC(=O)c1c[nH]c2c1-c1cc(C(=O)OCc3ccccc3)n(S(=O)(=O)c3ccc(C)cc3)c1C(=O)C2=O	none (no result: CHT inh, CHT PAM, GPR7 antagonist, T cell modulator, pCIP destab)
CCOC(=O)c1sc(NC(=O)Cc2ccccc2OC)nc1C	none | CHT activ conf 14.7 | HEK293 MP dye inactive
COc1ccc2nc(N3CCOCC3)cc(C)c2c1	CHT PAM 8.4 | CHT activ conf 58 | HEK293 MP dye -57
O=C1CC2(CCN(C(=O)c3cccc(Br)c3)CC2)Oc2ccccc21	CHT PAM 8.89 (no result: GPR7 antagonist, pCIP destab) | CHT activ conf inactive | HEK293 MP dye inactive
COc1ccc(C(O)c2nccc3cc(OC)c(OC)cc23)cc1OC (centres undefined)	CHT PAM 9.2 | CHT activ conf 59 | HEK293 MP dye -74
O=C(COC(=O)COc1ccc(Br)cc1)NC1CCCC1	none (no result: CHT inh, CHT PAM, GPR7 antagonist, pCIP destab)
N=c1c2c(n(Cc3cccc(Cl)c3)c3c1CCC3)CCCC2	CHT PAM 8.8 | CHT activ conf 66 | HEK293 MP dye -41
O=C(NCC1CCCO1)c1ccc(Cl)c(NS(=O)(=O)c2ccc(F)cc2)c1 (centres undefined)	none (no result: CHT inh, CHT PAM, GPR7 antagonist, T cell modulator, pCIP destab)
O=S(=O)(O)c1cccc(N=Nc2c(O)ccc3ccccc23)c1	none | CHT activ conf 33 | HEK293 MP dye -39
COc1ccc(C2=NC(C)(C)Cc3cc(OC)c(OC)cc32)cc1OC	none | CHT activ conf 72 | HEK293 MP dye -83
CC(C)(C)OC(=O)C[C@@H]1C/C=C\C[C@@H](CC(=O)N(CCO)Cc2ccccc2)C(=O)N[C@H](C(C)(C)C)COC1=O	none (no result: CHT inh, CHT PAM, GPR7 antagonist, pCIP destab)
C=CCn1c(SCCN2CCCC2)nc2c([nH]c3ccccc32)c1=O	CHT PAM 6.5 | CHT activ conf 40 | HEK293 MP dye -41
N#Cc1nc(Cc2cccc3ccccc23)oc1N1CCCCC1	none
O=C(NC1CCCCC1)C(c1ccco1)N(Cc1cccnc1)C(=O)C1COc2ccccc2O1 (centres undefined)	none | CHT activ conf 13.0 | HEK293 MP dye inactive
Cc1cc(C)c2c(n1)nn1c(NCCCN3CCOCC3)cc(C)nc21	none (no result: CHT inh, CHT PAM, T cell modulator, pCIP destab)
CCCC(=O)N/C(N)=N/c1nc(C)c2ccccc2n1	none (no result: DSG3 Ab inh) | CHT activ conf 35.9 | HEK293 MP dye -46
Cc1c(NS(=O)(=O)c2cccc(C(=O)NCc3cccc(Cl)c3)c2)c(=O)n(-c2ccccc2)n1C	none (no result: CHT inh, CHT PAM, GPR7 antagonist, T cell modulator, pCIP destab)
CCCN1C2=NCCN2c2ccccc21	CHT PAM 6.4 | CHT activ conf 41 | HEK293 MP dye -36
COc1cc(NC(=O)c2c(-c3ccccc3Cl)noc2C)c2ncccc2c1	CHT PAM 7.8 (no result: GPR7 antagonist, pCIP destab) | CHT activ conf inactive | HEK293 MP dye inactive
CC1CCCC(NC(=O)CSc2nnc(-c3cccnc3)o2)C1C (centres undefined)	none (no result: CHT inh, CHT PAM, GPR7 antagonist, T cell modulator, pCIP destab)
Cc1cc(C)c2ccc(N)nc2c1O	none | CHT activ conf 42 | HEK293 MP dye -53
COCCCNc1ncnc2ccc(C)cc12	none | CHT activ conf 18 | HEK293 MP dye -34
CCCn1c(=N)c(C#N)cc2c(=O)n3ccccc3nc21	CHT PAM 6.95 | CHT activ conf 47.9 | HEK293 MP dye -63.9
CCCOc1ccc(C(=O)NNC(=S)NC(C)=O)cc1	none
Cn1c(Cc2cccs2)nnc1SCC(=O)N1CCCc2ccccc21	none
CN(CCOc1ccccc1)CC(=O)Nc1ccc(Cl)c(S(=O)(=O)N(C)C)c1	CHT PAM 7 | CHT activ conf inactive | HEK293 MP dye inactive
Cc1c(CCOC(=O)c2cc([N+](=O)[O-])cc([N+](=O)[O-])c2)sc[n+]1CC(=O)c1ccccc1	none | CHT activ conf 31.7 | HEK293 MP dye inactive
CSc1ncnc2[nH]ccc12	none (no result: CHT inh, CHT PAM, GPR7 antagonist, T cell modulator, pCIP destab)
Cn1c(C(=O)NCCCN2CCc3ccccc3C2)cc2c(=O)n(C)c3ccccc3c21	none (no result: T cell modulator) | CHT activ conf 25.5 | HEK293 MP dye -26.6
Cc1c(CCOC(=O)c2cc([N+](=O)[O-])cc([N+](=O)[O-])c2)sc[n+]1CCCCS(=O)(=O)[O-]	none | CHT activ conf 12.3 | HEK293 MP dye -20.7
Cc1nnsc1C(=O)NNc1ccc(Cl)cc1	none (no result: DSG3 Ab inh)
Cc1cc(N2CCCN(C)CC2)nc2cc(Cl)ccc12	none | CHT activ conf 35 | HEK293 MP dye -50
Cc1ccc(S(=O)(=O)N2CCC[C@H]2C(=O)NC2=NCCS2)cc1	none (no result: CHT inh, CHT PAM, GPR7 antagonist, T cell modulator, pCIP destab)
CCN1C[C@@H]2[C@@H]3C(=O)N(C)C(=O)[C@@H]3[C@](Cc3ccccc3)(C1=O)N2C(=O)c1ccc(F)cc1	none (no result: CHT inh, CHT PAM, GPR7 antagonist, T cell modulator, pCIP destab)
Cn1ncc2c(=S)nc(Cl)[nH]c21	none (no result: CHT inh, CHT PAM, GPR7 antagonist, T cell modulator, pCIP destab)
Cc1cc(C)n2[nH]c(=O)c(N=Nc3cccc(C(F)(F)F)c3)c2n1	CHT PAM 7.21 | CHT activ conf 36.7 | HEK293 MP dye -73.6
[O-][N+](=Cc1ccccc1)CC1(O)CCCCC1	none (no result: CHT inh, CHT PAM, GPR7 antagonist, T cell modulator, pCIP destab)
CCCNc1cc(C)c(C#N)c2nc3ccccc3n12	none
Clc1ccc(C[n+]2cc(-c3ccccc3)n3c2CCC3)cc1Cl	CHT PAM 7.8 | CHT activ conf 18 | HEK293 MP dye -27
COc1cccc(C(=O)Nc2ccc3c(c2)CCCN3C(=O)c2cccs2)c1OC	none
CCOc1ccc(C=NNC(=O)c2cccc3ccccc23)cc1OCC	none (no result: CHT inh, CHT PAM, GPR7 antagonist, T cell modulator, pCIP destab)
Cc1ccn2cc(CCNS(=O)(=O)c3ccc4ccccc4c3)nc2c1	none (no result: DSG3 Ab inh)
CC(C)[C@H]1C(=O)Nc2ccccc2N1C(=O)N[C@@H](Cc1ccccc1)C(=O)N[C@@H](Cc1ccccc1)C(=O)O	none
Cc1cc(NCCCN2CCOCC2)n2nc(C)c(-c3ccccc3)c2n1	CHT PAM 9.7 (no result: DSG3 Ab inh) | CHT activ conf 45 | HEK293 MP dye -57
Cc1ccc(OCC(=O)Nc2ccncc2)cc1C	none (no result: CHT inh, CHT PAM, GPR7 antagonist, T cell modulator, pCIP destab)
C=CCn1c(SCCN2CCCCC2)nc2c1c(=O)[nH]c(=O)n2C	CHT PAM 10 | CHT activ conf 64 | HEK293 MP dye -63
COc1ccc(N2CCN(c3ncccc3C#N)CC2)cc1	none
